biological target: Excitatory amino acid transporter 1 (Homo sapiens, UniProt P43003); test: Inhibition of [3H]-D-aspartate uptake at human EAAT1 expressed in HEK293 cells after 6 mins by scintillation counting
Procedure, shortened: (§1)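 Each transporter subtype stably expressed in its own HEK293 cell line. Inhibitor potency measured as block of [³H]-D-aspartate uptake into these cells and reported as IC₅₀ values.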

Excitatory amino acid transporter 1, sequence (P43003 whole entry): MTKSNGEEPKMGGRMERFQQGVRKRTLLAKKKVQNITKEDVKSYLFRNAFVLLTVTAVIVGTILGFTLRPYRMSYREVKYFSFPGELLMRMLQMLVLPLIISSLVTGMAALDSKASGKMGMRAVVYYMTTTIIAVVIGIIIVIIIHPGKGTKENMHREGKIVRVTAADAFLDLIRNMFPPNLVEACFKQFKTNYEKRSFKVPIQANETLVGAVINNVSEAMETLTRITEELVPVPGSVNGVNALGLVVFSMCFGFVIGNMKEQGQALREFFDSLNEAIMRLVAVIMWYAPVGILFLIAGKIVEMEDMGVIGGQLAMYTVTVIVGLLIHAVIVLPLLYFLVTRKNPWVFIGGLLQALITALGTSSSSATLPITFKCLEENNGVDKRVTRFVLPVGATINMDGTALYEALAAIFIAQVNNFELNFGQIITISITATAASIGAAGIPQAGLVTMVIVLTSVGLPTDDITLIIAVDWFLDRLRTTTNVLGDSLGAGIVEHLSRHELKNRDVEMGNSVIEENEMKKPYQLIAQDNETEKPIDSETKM

IC50 | SMILES
> 316 µM | CCN(CC)c1ccc2c(C)c(-c3ccc(C4C5=C(CC(c6ccccc6)CC5=O)OC(=N)C4C#N)cc3)c(=O)oc2c1 (configuration not stated)
> 316 µM | COc1ccc2c(C)c(-c3ccc(C4C5=C(CC(c6ccccc6)CC5=O)OC(=N)C4C#N)cc3)c(=O)oc2c1 (configuration not stated)
> 316 µM | CCN(CC)c1ccc2c(C3C4=C(CC(c5cccc6ccccc56)CC4=O)OC(=N)C3C#N)cc(=O)oc2c1 (configuration not stated)
> 316 µM | COc1ccc2c(C3C4=C(CC(c5ccccc5)CC4=O)OC(=N)C3C#N)cc(=O)oc2c1 (configuration not stated)

biological target: T1, Excitatory amino acid transporter 3 (Homo sapiens, UniProt P43005); test: Inhibition of [3H]-D-aspartate uptake at human EAAT3 expressed in HEK293 cells after 6 mins by scintillation counting; procedure, shortened: as §1
T1 sequence (P43005 whole entry): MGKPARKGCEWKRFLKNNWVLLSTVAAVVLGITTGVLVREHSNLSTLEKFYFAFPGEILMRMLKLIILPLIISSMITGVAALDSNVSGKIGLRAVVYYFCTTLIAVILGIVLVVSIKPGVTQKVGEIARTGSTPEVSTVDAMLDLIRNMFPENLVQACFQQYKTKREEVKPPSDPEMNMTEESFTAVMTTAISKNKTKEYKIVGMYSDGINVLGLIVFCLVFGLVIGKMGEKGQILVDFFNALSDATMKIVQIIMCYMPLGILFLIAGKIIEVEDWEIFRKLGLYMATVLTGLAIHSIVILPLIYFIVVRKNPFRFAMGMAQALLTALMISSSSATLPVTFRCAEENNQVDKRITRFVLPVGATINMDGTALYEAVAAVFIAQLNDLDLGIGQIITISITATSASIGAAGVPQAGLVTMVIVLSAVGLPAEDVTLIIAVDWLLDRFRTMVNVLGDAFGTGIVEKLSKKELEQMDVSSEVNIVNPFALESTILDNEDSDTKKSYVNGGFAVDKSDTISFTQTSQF

IC50 | SMILES
> 300 µM | CCN(CC)c1ccc2c(C)c(-c3ccc(C4C5=C(CC(c6ccccc6)CC5=O)OC(=N)C4C#N)cc3)c(=O)oc2c1 (configuration not stated)
> 300 µM | COc1ccc2c(C)c(-c3ccc(C4C5=C(CC(c6ccccc6)CC5=O)OC(=N)C4C#N)cc3)c(=O)oc2c1 (configuration not stated)
> 300 µM | CCN(CC)c1ccc2c(C3C4=C(CC(c5cccc6ccccc56)CC4=O)OC(=N)C3C#N)cc(=O)oc2c1 (configuration not stated)
> 300 µM | COc1ccc2c(C3C4=C(CC(c5ccccc5)CC4=O)OC(=N)C3C#N)cc(=O)oc2c1 (configuration not stated)

biological target: Excitatory amino acid transporter 2 (Homo sapiens, UniProt P43004); test: Inhibition of [3H]-D-aspartate uptake at human EAAT2 expressed in HEK293 cells after 6 mins by scintillation counting; procedure, shortened: as §1
Sequence (P43004 whole entry): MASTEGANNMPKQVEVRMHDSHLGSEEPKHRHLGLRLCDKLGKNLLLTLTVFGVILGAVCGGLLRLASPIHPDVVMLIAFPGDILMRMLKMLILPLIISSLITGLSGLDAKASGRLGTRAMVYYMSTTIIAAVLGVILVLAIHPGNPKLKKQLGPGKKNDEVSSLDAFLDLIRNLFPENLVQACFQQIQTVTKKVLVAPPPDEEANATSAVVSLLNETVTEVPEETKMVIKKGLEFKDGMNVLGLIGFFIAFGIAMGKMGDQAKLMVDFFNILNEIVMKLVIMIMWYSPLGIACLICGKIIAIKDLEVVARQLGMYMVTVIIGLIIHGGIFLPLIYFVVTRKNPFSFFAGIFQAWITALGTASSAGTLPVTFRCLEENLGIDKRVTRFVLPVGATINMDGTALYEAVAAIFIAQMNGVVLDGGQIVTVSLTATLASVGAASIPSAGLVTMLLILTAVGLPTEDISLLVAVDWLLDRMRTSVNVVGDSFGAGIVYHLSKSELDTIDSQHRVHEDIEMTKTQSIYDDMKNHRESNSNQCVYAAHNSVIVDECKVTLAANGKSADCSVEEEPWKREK

IC50 | SMILES
> 300 µM | CCN(CC)c1ccc2c(C)c(-c3ccc(C4C5=C(CC(c6ccccc6)CC5=O)OC(=N)C4C#N)cc3)c(=O)oc2c1 (configuration not stated)
> 300 µM | COc1ccc2c(C)c(-c3ccc(C4C5=C(CC(c6ccccc6)CC5=O)OC(=N)C4C#N)cc3)c(=O)oc2c1 (configuration not stated)
> 300 µM | CCN(CC)c1ccc2c(C3C4=C(CC(c5cccc6ccccc56)CC4=O)OC(=N)C3C#N)cc(=O)oc2c1 (configuration not stated)
> 300 µM | COc1ccc2c(C3C4=C(CC(c5ccccc5)CC4=O)OC(=N)C3C#N)cc(=O)oc2c1 (configuration not stated)

Reference: BindingDB's records for doi:10.1016/j.bmc.2012.09.049 (University of Copenhagen, 2012)
